According to ChEMBL document CHEMBL1148329, “Synthesis and structure-activity studies on N-[5-(1H-imidazol-4-yl)-5,6,7,8-tetrahydro-1-naphthalenyl]methanesulfonamide, an imidazole-containing alpha(1A)-adrenoceptor agonist” (J Med Chem, 2004):

Experiments:
[1] = molecular target: T1, Alpha-1B adrenergic receptor (Mesocricetus auratus, UniProt P18841); test: In vitro binding affinity towards alpha-1B adrenergic receptor of hamster clone in radioligand binding assay; assay type: single protein
T1 sequence (P18841 whole entry): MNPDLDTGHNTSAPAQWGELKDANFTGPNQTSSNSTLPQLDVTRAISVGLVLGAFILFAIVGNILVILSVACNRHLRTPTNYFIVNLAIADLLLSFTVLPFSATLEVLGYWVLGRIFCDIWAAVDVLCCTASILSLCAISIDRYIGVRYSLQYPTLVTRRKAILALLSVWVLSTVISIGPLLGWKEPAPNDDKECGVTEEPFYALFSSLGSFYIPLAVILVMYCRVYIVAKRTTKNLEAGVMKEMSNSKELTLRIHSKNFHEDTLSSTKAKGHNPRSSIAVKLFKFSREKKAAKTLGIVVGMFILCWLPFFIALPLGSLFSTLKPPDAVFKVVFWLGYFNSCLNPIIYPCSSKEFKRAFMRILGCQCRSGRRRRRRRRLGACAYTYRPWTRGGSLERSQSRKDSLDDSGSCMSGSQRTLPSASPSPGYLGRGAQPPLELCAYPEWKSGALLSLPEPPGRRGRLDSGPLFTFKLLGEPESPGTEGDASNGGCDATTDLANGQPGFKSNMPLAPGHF
Procedure, shortened: (§1)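 Radioligand binding at α1 subtypes: α1A from rat submaxillary gland, α1B hamster clone, α1D rat clone. Run essentially per an earlier method.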

[2] = tested on: Canis familiaris; test: Uroselectivity was determined by measuring effective dose required for 5 mmHg increase of intraurethral pressure (IUP) in vivo in dog; assay type: functional, Canis lupus familiaris
Procedure, shortened: (§2)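 Dog model recording intraurethral pressure (IUP) and mean arterial pressure (MAP) simultaneously. Increasing iv doses given, maximal effect of each dose taken. Doses giving a 5 mmHg rise in IUP (ED Δ5) or 20 mmHg rise in MAP (ED Δ20) were calculated, in nmol/kg ± SEM, n ≥ 4 (2 or 3 where footnoted).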

[3] = tested on: Canis familiaris; test: Uroselectivity was determined by measuring effective dose required for 20 mmHg increase of mean arterial pressure (MAP) in vivo in dog; assay type: functional, Canis lupus familiaris, Artery; procedure, shortened: as §2
[4] = molecular target: T2, Alpha-2B adrenergic receptor (Rattus norvegicus, UniProt P19328); test: In vitro binding affinity towards alpha-2B adrenergic receptor of rat neonatal lung in radioligand binding assay
T2 sequence (P19328 whole entry): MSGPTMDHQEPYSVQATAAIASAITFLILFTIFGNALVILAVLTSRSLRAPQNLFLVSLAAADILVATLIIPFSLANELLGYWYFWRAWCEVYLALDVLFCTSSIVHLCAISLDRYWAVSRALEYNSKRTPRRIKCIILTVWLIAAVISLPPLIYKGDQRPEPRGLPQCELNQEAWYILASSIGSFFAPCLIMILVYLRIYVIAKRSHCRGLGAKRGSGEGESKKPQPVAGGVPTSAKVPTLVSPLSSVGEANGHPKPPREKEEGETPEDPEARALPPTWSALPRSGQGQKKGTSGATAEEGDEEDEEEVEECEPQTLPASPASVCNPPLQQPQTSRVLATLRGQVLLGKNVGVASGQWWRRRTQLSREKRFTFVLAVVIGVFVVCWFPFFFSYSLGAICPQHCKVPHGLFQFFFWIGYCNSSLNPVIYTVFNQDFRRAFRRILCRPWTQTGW

[5] = molecular target: T3, Alpha-1D adrenergic receptor (Rattus norvegicus, UniProt P23944); test: In vitro binding affinity towards alpha-1D adrenergic receptor of rat clone in radioligand binding assay; procedure, shortened: as §1
T3 sequence (P23944 whole entry): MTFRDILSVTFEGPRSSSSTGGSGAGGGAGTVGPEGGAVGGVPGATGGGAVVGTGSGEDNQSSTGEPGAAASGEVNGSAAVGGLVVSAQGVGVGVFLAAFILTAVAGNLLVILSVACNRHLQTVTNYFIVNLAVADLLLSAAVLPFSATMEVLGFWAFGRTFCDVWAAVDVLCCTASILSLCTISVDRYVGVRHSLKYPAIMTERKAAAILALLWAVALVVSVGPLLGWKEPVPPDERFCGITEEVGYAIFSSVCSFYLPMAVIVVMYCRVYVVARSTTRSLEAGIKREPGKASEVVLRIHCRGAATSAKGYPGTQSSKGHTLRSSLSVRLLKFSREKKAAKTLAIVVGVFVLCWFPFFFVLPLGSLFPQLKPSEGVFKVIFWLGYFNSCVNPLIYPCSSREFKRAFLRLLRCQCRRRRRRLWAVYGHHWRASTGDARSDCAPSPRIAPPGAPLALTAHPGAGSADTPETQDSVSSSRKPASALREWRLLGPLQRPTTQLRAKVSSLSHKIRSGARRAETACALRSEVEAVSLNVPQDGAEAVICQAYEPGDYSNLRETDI

[6] = molecular target: T4, Alpha-2A adrenergic receptor (Rattus norvegicus) (UniProt P22909); test: Efficacy relative to clonidine to constrict tissue containing the alpha-2A adrenergic receptor in rat prostatic vas deferens
T4 sequence (whole entry): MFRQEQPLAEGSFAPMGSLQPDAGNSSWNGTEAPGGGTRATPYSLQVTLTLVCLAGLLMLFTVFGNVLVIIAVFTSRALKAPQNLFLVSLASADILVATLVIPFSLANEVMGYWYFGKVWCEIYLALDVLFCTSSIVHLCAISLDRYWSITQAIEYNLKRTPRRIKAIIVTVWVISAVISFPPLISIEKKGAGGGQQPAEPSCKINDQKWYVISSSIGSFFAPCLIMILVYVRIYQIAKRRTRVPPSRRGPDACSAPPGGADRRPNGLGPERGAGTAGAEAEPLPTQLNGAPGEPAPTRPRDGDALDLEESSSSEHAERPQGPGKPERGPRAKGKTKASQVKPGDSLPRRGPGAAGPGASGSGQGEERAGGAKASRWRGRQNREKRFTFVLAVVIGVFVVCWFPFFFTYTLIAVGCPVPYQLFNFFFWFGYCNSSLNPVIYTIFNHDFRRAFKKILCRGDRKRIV

[7] = molecular target: T5, Alpha-2A adrenergic receptor (Homo sapiens, UniProt P08913); test: In vitro binding affinity towards alpha-2A adrenergic receptor of human clone in radioligand binding assay
T5 sequence (P08913 whole entry): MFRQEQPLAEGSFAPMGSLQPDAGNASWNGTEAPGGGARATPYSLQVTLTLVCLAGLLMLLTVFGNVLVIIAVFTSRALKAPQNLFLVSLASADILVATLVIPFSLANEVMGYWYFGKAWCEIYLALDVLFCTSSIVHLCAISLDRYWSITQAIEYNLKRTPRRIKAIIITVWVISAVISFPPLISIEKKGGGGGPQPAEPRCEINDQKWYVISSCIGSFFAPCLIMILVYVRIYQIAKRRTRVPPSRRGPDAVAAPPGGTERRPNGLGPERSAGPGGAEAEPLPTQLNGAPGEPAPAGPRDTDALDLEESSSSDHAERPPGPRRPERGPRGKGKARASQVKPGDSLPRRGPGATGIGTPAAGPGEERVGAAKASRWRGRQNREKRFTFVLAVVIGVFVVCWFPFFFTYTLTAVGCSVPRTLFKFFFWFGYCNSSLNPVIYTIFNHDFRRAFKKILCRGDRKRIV

[8] = molecular target: T6, Alpha-1A adrenergic receptor (Oryctolagus cuniculus) (UniProt O02824); test: Efficacy relative to phenylephrine (PE) to constrict tissue containing the alpha-1A adrenergic receptor in rabbit urethra; assay type: functional, tissue-based
T6 sequence (whole entry): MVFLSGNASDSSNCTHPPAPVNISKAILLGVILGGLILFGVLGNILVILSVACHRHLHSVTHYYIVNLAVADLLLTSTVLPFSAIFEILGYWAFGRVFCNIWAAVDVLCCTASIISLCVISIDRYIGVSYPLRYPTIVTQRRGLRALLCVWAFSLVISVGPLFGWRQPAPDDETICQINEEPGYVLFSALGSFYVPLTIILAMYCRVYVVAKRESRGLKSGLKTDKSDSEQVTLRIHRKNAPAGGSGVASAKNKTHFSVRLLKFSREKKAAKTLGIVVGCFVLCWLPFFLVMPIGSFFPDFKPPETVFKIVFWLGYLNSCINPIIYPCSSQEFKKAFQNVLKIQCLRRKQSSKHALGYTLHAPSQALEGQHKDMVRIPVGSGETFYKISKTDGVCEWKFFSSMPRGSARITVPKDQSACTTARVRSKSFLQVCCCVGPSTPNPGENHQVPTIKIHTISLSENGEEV
Procedure, shortened: (§3)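 α1-agonist dose–response curves in isolated tissue: rabbit urethra (α1A), rat spleen (α1B), rat aorta (α1D). Agonist potency and efficacy read from the concentration–response curves.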

[9] = molecular target: Alpha adrenergic receptor 1A and 1D (Rattus norvegicus) (UniProt P23944+P43140); test: Selectivity is ratio of pKi (binding affinity) of Alpha-1D to that of alpha1A; assay type: protein assay
[10] = molecular target: Alpha adrenergic receptor 1A and 1B (Rattus norvegicus) (UniProt P15823+P43140); test: Selectivity is ratio of pKi (binding affinity) of alpha-1B receptor to that of alpha-1A receptor.; assay type: protein assay
[11] = molecular target: T7, Alpha-1A adrenergic receptor (Rattus norvegicus, UniProt P43140); test: In vitro binding affinity towards alpha-1A adrenergic receptor of rat submaxillary gland in radioligand binding assay; procedure, shortened: as §1
T7 sequence (P43140 whole entry): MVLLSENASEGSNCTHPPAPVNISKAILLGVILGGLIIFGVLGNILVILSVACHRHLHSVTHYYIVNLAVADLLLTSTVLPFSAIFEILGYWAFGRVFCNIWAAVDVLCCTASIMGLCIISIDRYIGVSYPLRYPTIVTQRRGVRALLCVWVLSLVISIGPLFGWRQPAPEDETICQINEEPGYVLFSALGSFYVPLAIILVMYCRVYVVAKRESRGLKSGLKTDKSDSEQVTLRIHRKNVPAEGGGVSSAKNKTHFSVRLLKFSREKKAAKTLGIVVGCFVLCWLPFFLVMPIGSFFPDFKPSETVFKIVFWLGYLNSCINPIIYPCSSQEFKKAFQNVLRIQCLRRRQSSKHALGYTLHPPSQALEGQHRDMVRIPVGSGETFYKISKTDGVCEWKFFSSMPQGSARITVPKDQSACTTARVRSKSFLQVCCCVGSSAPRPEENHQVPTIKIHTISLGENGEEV

[12] = species on record: Canis familiaris; test: Ratio of MAP ED delta20 to that of IUP ED delta5
[13] = molecular target: T8, Alpha-1B adrenergic receptor (Rattus norvegicus) (UniProt P15823); test: Efficacy relative to phenylephrine (PE) constriction of rat spleen containing alpha-1B adrenergic receptor; assay type: functional, tissue-based; procedure, shortened: as §3
T8 sequence (whole entry): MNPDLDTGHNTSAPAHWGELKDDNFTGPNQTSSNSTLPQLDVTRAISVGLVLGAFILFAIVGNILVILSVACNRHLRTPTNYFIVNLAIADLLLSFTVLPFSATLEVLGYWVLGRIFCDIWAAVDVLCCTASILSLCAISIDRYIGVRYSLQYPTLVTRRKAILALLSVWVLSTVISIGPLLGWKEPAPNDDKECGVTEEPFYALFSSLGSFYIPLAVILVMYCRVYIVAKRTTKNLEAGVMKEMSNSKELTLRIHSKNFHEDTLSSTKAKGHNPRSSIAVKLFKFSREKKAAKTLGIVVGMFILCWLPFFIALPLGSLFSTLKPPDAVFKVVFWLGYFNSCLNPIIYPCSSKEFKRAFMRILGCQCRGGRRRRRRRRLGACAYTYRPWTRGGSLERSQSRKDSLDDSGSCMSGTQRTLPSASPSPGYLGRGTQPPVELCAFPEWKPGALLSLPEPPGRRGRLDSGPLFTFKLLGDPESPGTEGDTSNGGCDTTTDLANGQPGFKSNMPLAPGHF

[14] = molecular target: T6, Alpha-1A adrenergic receptor (Oryctolagus cuniculus); test: Functional agonism of the compounds to constrict tissue containing the alpha-1A adrenergic receptor in rabbit urethra; assay type: tissue-based; procedure, shortened: as §3

## CCS(=O)(=O)Nc1cccc(Cc2c[nH]cn2)c1
[1]
  Ki: 891 nM
[2]
  ED delta5: 12 nM/kg
[3]
  ED delta20: 80 nM/kg
[4]
  Ki: 977 nM
[5]
  Ki: 275 nM
[6]
  Efficacy: 34%
[7]
  Ki: 170 nM
[8]
  Efficacy: 80%

## CCS(=O)(=O)Nc1cc(Cl)cc2c1CCCC2c1c[nH]cn1 (stereo unspecified)
[1]
  Ki: > 10000 nM
[2]
  ED delta5: 19.1 nM/kg
[9]
  Selectivity: 8
[3]
  ED delta20: 47.7 nM/kg
[10]
  Selectivity: > 217
[11]
  Ki: 45.7 nM
[12]
  Ratio: 2.5

## CS(=O)(=O)Nc1cccc2c1CCC[C@H]2c1c[nH]cn1
[3]
  ED delta20: 48.7 nM/kg
[6]
  Efficacy: 29%
[8]
  Efficacy: 84%

## CS(=O)(=O)Nc1cccc2c1OCCC2c1c[nH]cn1 (stereo unspecified)
[13]
  Efficacy: 17%
[3]
  ED delta20: 163.9 nM/kg
[8]
  Efficacy: 88%

## CS(=O)(=O)Nc1cccc2c1CCCC2c1c[nH]cn1 (stereo unspecified)
[3]
  ED delta20: 102.3 nM/kg
[4]
  Ki: 676 nM
[6]
  Efficacy: 62%
[7]
  Ki: 105 nM
[8]
  Efficacy: 83%

## CCS(=O)(=O)Nc1cccc2c1CCC2c1c[nH]cn1 (stereo unspecified)
[2]
  ED delta5: 4.4 nM/kg
[3]
  ED delta20: 5.6 nM/kg
[4]
  Ki: 186 nM
[6]
  Efficacy: 26%
[8]
  Efficacy: 87%

## CC(=O)Nc1cccc2c1CCCC2c1c[nH]cn1 (stereo unspecified)
[13]
  Efficacy: 35%
[3]
  ED delta20: 220 nM/kg
[4]
  Ki: 3020 nM
[6]
  Efficacy: 100%
[8]
  Efficacy: 70%

## CS(=O)(=O)Nc1cccc2c1CCCC2C1=NCCN1 (stereo unspecified)
[1]
  Ki: 7410 nM
[2]
  ED delta5: 11.9 nM/kg
[9]
  Selectivity: 9
[14]
  pD2: 6.19
[3]
  ED delta20: 9.2 nM/kg
[5]
  Ki: 4270 nM
[10]
  Selectivity: 20
[11]
  Ki: 457 nM
[8]
  Efficacy: 87%
[12]
  Ratio: 1.1
